ChEMBL document CHEMBL1153549 (Antimicrob Agents Chemother, 2008)
Values after ≈ are worked out from the molar mass of the structure shown. Active and inactive are the calls of the source. The rule behind the calls is not given here.

How the values were obtained:
Streptococcus pneumoniae [1] = assay: Antibacterial activity against Streptococcus pneumoniae ATCC 49619 by standard checkerboard method in presence of 0.2 to 1 mg/ml pulmonar surfactant; type: functional, organism-based
Outline: (§1)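 CLSI broth microdilution in cation-adjusted Mueller-Hinton broth combined with checkerboard of drug against pulmonary surfactant up to 1 mg/ml (25-fold dilution of Survanta); 50 mg/liter Ca2+ added for daptomycin only. Ratios of activity with vs without surfactant given as median and range of two separate experiments.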

Staphylococcus aureus [2] = assay: Antibacterial activity against methicillin-resistant Staphylococcus aureus ATCC 33591 by standard checkerboard method in presence of 0.2 to 1 mg/ml pulmonar surfactant; type: functional, organism-based
Outline: (§2)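 Checkerboard combination of antibiotic with pulmonary surfactant (Survanta) by CLSI broth microdilution in cation-adjusted Mueller-Hinton broth. The top surfactant level was 1 mg/ml, a 25-fold dilution of Survanta. For daptomycin, the broth carried 50 mg/liter Ca2+.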

Staphylococcus aureus [3] = assay: Antibacterial activity against methicillin-resistant Staphylococcus aureus ATCC 33591 by CLSI broth microdilution method; type: functional
Outline: (§3)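 MICs by CLSI reference broth microdilution in cation-adjusted Mueller-Hinton broth. For daptomycin testing, the medium was supplemented with 50 mg/liter Ca2+.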

Homo sapiens [4] = assay: Toxicity in healthy human assessed as pulmonar infection at 10 mg/kg, iv once daily for 3 days; type: organism-based; parameters: dose 10 mg/kg, route intravenous; conditions: in vivo, 72 h
Homo sapiens [5] = assay: Toxicity in healthy human at 10 mg/kg/day infused over 1 hr; type: organism-based; conditions: in vivo
[6] = Drug level in epithelial lining fluid of healthy human undergoing fiber-optic bronchoscopy at 10 mg/kg, iv once daily for 3 days measured at 8 hrs after start of infusion by validated liquid chromatography; type: ADME, organism-based; parameters: dose 10 mg/kg, route intravenous; conditions: read-out: Drug uptake
Streptococcus pneumoniae [7] = assay: Antibacterial activity against Streptococcus pneumoniae
[8] = Cmax in healthy human at 10 mg/kg, iv once daily for 3 days measured at 24 after start of infusion; type: ADME, organism-based; parameters: dose 10 mg/kg, route intravenous; conditions: in vivo
Outline: (§4)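 Plasma from healthy adults given 10 mg/kg IV over 60 min daily for 3 days, sampled before infusions 1 and 3 and 1, 2, 4, 6, 8, 12, 24 h after the third; validated LC-MS/MS (LLOQ 0.25 μg/ml). Noncompartmental analysis: Cmax, Tmax, Cmin observed; AUC0-24 linear trapezoidal; kel by log-linear regression; t1/2 = 0.693/kel; CL = dose/AUC0-24.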

Staphylococcus aureus [9] = assay: Antibacterial activity against methicillin-susceptible Staphylococcus aureus; type: functional; outline: as §3
Mus musculus = assay: fAUC (0 to 24) in mouse pneumonia model at 40 mg/kg; type: ADME, organism-based; parameters: dose 40 mg/kg; conditions: in vivo
[10] = Mean residence time in healthy human at 10 mg/kg, iv once daily for 3 days measured at 24 after start of infusion; type: ADME, organism-based; parameters: dose 10 mg/kg, route intravenous; conditions: in vivo; outline: as §4
Homo sapiens [11] = assay: Plasma protein binding in healthy human undergoing fiber-optic bronchoscopy at 10 mg/kg, iv once daily for 3 days; conditions: read-out: PPB (converted)
[12] = Drug level in alveolar macrophage of healthy human undergoing fiber-optic bronchoscopy at 10 mg/kg, iv once daily for 3 days measured at 24 after start of infusion by validated liquid chromatography; type: ADME, organism-based; parameters: dose 10 mg/kg, route intravenous; conditions: alveolar macrophages, read-out: Drug uptake
[13] = Plasma concentration in healthy human undergoing fiber-optic bronchoscopy at 10 mg/kg, iv once daily for 3 days measured at 24 hrs after start of infusion by validated liquid chromatography; type: ADME, organism-based; parameters: dose 10 mg/kg, route intravenous
[14] = Tmax in healthy human at 10 mg/kg, iv once daily for 3 days measured at 24 after start of infusion; type: ADME, organism-based; parameters: dose 10 mg/kg, route intravenous; conditions: in vivo; outline: as §4
[15] = Drug level in alveolar macrophage of healthy human undergoing fiber-optic bronchoscopy at 10 mg/kg, iv once daily for 3 days measured at 12 after start of infusion by validated liquid chromatography; type: ADME, organism-based; parameters: dose 10 mg/kg, route intravenous; conditions: alveolar macrophages, read-out: Drug uptake
Staphylococcus aureus [16] = assay: Antibacterial activity against methicillin-resistant Staphylococcus aureus; type: functional
[17] = Ratio of drug level in alveolar macrophage to plasma of healthy human undergoing fiber-optic bronchoscopy at 10 mg/kg, iv once daily for 3 days measured at 24 hrs after start of infusion; conditions: alveolar macrophages / plasma
[18] = Cmin in healthy human at 10 mg/kg, iv once daily for 3 days measured at 24 after start of infusion; type: ADME, organism-based; parameters: dose 10 mg/kg, route intravenous; conditions: in vivo, read-out: Cmin; outline: as §4
[19] = Terminal half life in healthy human at 10 mg/kg, iv once daily for 3 days measured at 24 after start of infusion; type: ADME, organism-based; parameters: dose 10 mg/kg, route intravenous; conditions: in vivo, read-out: beta t1/2 (converted); outline: as §4
[20] = Ratio of drug level in alveolar macrophage to plasma of healthy human undergoing fiber-optic bronchoscopy at 10 mg/kg, iv once daily for 3 days measured at 12 hrs after start of infusion; conditions: alveolar macrophages / plasma
Streptococcus pneumoniae [21] = assay: Antibacterial activity against […] Streptococcus pneumoniae; type: functional; outline: as §3
Homo sapiens [22] = assay: Toxicity in healthy human at 10 mg/kg, iv once daily for 3 days by clinical laboratory test; type: organism-based; parameters: dose 10 mg/kg, route intravenous; conditions: in vivo, 72 h
Outline: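 Safety monitored by physical examinations, electrocardiographs and clinical laboratory tests (hematology, serum chemistry, urinalysis) at screening and specified times during 3 days of 10 mg/kg 1-h IV infusions.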

Homo sapiens [23] = assay: Toxicity in healthy human assessed as pulmonar inflammation at 10 mg/kg, iv once daily for 3 days; type: organism-based; parameters: dose 10 mg/kg, route intravenous; conditions: in vivo, 72 h
[24] = AUC (0 to 24) in epithelial lining fluid of healthy human at 10 mg/kg, iv once daily for 3 days; type: ADME, organism-based; parameters: time < 24 hr, dose 10 mg/kg, route intravenous; conditions: in vivo, 24 h
[25] = Drug level in epithelial lining fluid of healthy human undergoing fiber-optic bronchoscopy at 10 mg/kg, iv once daily for 3 days measured at 24 hrs after start of infusion by validated liquid chromatography; type: ADME, organism-based; parameters: dose 10 mg/kg, route intravenous; conditions: read-out: Drug uptake
[26] = Clearance at steady state in healthy human at 10 mg/kg, iv once daily for 3 days measured at 24 after start of infusion; type: ADME, organism-based; parameters: dose 10 mg/kg, route intravenous; conditions: in vivo, read-out: CLss (converted); outline: as §4
[27] = Drug level in alveolar macrophage of healthy human undergoing fiber-optic bronchoscopy at 10 mg/kg, iv once daily for 3 days measured at 8 hrs after start of infusion by validated liquid chromatography; type: ADME, organism-based; parameters: dose 10 mg/kg, route intravenous; conditions: alveolar macrophages, read-out: Drug uptake
[28] = Plasma concentration in healthy human undergoing fiber-optic bronchoscopy at 10 mg/kg, iv once daily for 3 days measured at 12 hrs after start of infusion by validated liquid chromatography; type: ADME, organism-based; parameters: dose 10 mg/kg, route intravenous
Staphylococcus aureus [29] = assay: Antibacterial activity against methicillin-resistant Staphylococcus aureus ATCC 33591 by standard checkerboard method in presence of pulmonar surfactant and 50 mg/liter Ca2+; type: functional, organism-based; outline: as §2
Streptococcus pneumoniae [30] = assay: Antibacterial activity against Streptococcus pneumoniae ATCC 49619 by standard checkerboard method in presence of pulmonar surfactant and 50 mg/liter Ca2+; type: functional, organism-based; outline: as §1
Streptococcus pneumoniae [31] = assay: Ratio of antibacterial activity against Streptococcus pneumoniae ATCC 49619 in presence of 1 mg/ml pulmonar surfactant and 50 mg/liter Ca2+ to antibacterial against Streptococcus pneumoniae ATCC 49619; type: functional; outline: as §1
Staphylococcus aureus [32] = assay: Ratio of antibacterial activity against methicillin-resistant Staphylococcus aureus ATCC 33591 in presence of 1 mg/ml pulmonar surfactant and 50 mg/liter Ca2+ to antibacterial against methicillin-resistant Staphylococcus aureus ATCC 33591; type: functional
Outline: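 Broth microdilution in cation-adjusted Mueller-Hinton broth (plus 50 mg/liter Ca2+ for daptomycin), with versus without 1 mg/ml pulmonary surfactant (Survanta). Reported as the median and range of activity ratios from two separate experiments.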

For `CN[C@H](CC(C)C)C(=O)N[C@H]1C(=O)N[C@@H](CC(N)=O)C(=O)N[C@H]2C(=O)N[C@H]3C(=O)N[C@H](C(=O)N[C@H](C(=O)O)c4cc(O)cc(O)c4-c4cc3ccc4O)[C@H](O)c3ccc(c(Cl)c3)Oc3cc2cc(c3O[C@@H]2O[C@H](CO)[C@@H](O)[C@H](O)[C@H]2O[C@H]2C[C@](C)(N)[C@H](O)[C@H](C)O2)Oc2ccc(cc2Cl)[C@H]1O`, the Activity (Streptococcus pneumoniae [1]) was “Active” and the Activity (Staphylococcus aureus [2]) was “Active”.

For `CCCCCCCCCCNCCN[C@@]1(C)C[C@H](O[C@H]2[C@H](Oc3c4cc5cc3Oc3ccc(cc3Cl)[C@@H](O)[C@@H](NC(=O)[C@@H](CC(C)C)NC)C(=O)N[C@@H](CC(N)=O)C(=O)N[C@H]5C(=O)N[C@H]3C(=O)N[C@H](C(=O)N[C@H](C(=O)O)c5cc(O)c(CNCP(=O)(O)O)c(O)c5-c5cc3ccc5O)[C@H](O)c3ccc(c(Cl)c3)O4)O[C@H](CO)[C@@H](O)[C@@H]2O)O[C@@H](C)[C@H]1O` [TELAVANCIN], the Activity (Staphylococcus aureus [3]) was 0.5 µg/mL, the Activity (Homo sapiens [4]) was “Non-toxic” and the Activity (Homo sapiens [5]) was “Non-toxic”. For the same compound, the concentration at 8 h [6] was 3700 ng/mL, the MIC90 (Streptococcus pneumoniae [7]) was 0.03 µg/mL (≈ 0.0171 µM) and the Cmax [8] was 116000 ng/mL. The MIC90 (Staphylococcus aureus [9]) was 0.5 µg/mL (≈ 0.285 µM), the fAUC (Mus musculus) was 52.3 µg/h/mL and the MRT [10] was 9.42 h. It also gave a fraction unbound at 72 h (Homo sapiens [11]) of 0.1, a concentration at 72 h [12] of 42000 ng/mL and a concentration at 24 h [13] of 7280 ng/mL. For the same compound, the Tmax [14] was 1 h, the concentration at 72 h [15] was 45000 ng/mL and the MIC90 (Staphylococcus aureus [16]) was 0.5 µg/mL (≈ 0.285 µM). The Kp at 24 h [17] was 6.67, the concentration at 72 h [18] was 8110 ng/mL and the half-life [19] was 7.41 h. The Activity (Streptococcus pneumoniae [1]) was “Active”, the Kp at 12 h [20] was 1.93 and the MIC90 (Streptococcus pneumoniae [21]) was 0.03 µg/mL (≈ 0.0171 µM). For the same compound, the Activity (Homo sapiens [22]) was “Non-toxic”, the Activity (Homo sapiens [23]) was “Non-toxic” and the Activity (Staphylococcus aureus [2]) was “Active”. It also gave an AUC [24] of 45 µg/h/mL, a concentration at 24 h [25] of 900 ng/mL and a clearance [26] of 0.217 mL/min/kg. The concentration at 8 h [27] was 19000 ng/mL and the concentration at 12 h [28] was 22900 ng/mL.

For `CCCCCCCCCC(=O)N[C@@H](Cc1c[nH]c2ccccc12)C(=O)N[C@H](CC(N)=O)C(=O)N[C@@H](CC(=O)O)C(=O)N[C@@H]1C(=O)NCC(=O)N[C@@H](CCCN)C(=O)N[C@@H](CC(=O)O)C(=O)N[C@H](C)C(=O)N[C@@H](CC(=O)O)C(=O)NCC(=O)N[C@H](CO)C(=O)N[C@@H]([C@H](C)CC(=O)O)C(=O)N[C@@H](CC(=O)c2ccccc2N)C(=O)O[C@@H]1C`, the Activity (Staphylococcus aureus [29]) was “inactive”, the Activity (Streptococcus pneumoniae [30]) was “inactive” and the Ratio (Streptococcus pneumoniae [31]) was 128. For the same compound, the Ratio (Staphylococcus aureus [32]) was 32.

In the case of `CO/N=C(\C(=O)N[C@@H]1C(=O)N2C(C(=O)O)=C(CSc3nc(=O)c(O)nn3C)CS[C@H]12)c1csc(N)n1`, the Activity (Streptococcus pneumoniae [1]) is reported as “Active” and the Activity (Staphylococcus aureus [2]) is reported as “Active”.
